# In PubChem BioAssay AID624467 (The Scripps Research Institute Molecular Screening Center, 2012):
# The campaign covered roughly 360,000 compounds. About 3,600 (1%) were called active.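 How the source made its calls: active means activation above the mean activation of all test compounds in the run plus 3 SD (cut at about 38% in these data); inactive means the rest.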 What follows is part of a selection rich in actives, with near analogues and random picks from the rest.
# Target: Trace amine-associated receptor 1 (Homo sapiens) (UniProt Q96RJ0)
# Sequence (Q96RJ0 whole entry, looked up): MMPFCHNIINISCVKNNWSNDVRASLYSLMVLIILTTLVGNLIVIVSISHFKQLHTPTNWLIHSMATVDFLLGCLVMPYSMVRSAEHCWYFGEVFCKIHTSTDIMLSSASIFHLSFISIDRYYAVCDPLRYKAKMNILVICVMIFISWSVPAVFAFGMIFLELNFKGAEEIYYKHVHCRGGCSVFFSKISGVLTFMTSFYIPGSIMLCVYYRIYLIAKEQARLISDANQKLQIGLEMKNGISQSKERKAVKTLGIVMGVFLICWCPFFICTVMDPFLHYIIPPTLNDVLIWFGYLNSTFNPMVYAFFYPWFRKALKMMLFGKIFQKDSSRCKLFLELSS
# Assay: human TAAR1 agonists, primary screen, Fluo-8 calcium fluorescence, CHO RD-HGA16 cells (AID 624467)
# Settings: CHO RD-HGA16 TAAR1, Fluo-8 calcium fluorescence; at 3 µM; active compounds read high; vehicle wells 0%, saturating PEA agonist 100%
# Method in brief: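 System: CHO-derived RD-HGA16 cells with stable Gα16 and human TAAR1 / Times: 17-24 h plating, Fluo-8 75 min 37 °C, 30 min RT / Technique: calcium-sensitive Fluo-8 signal, excitation 470-495, emission 515-575 nm / Measure: % activation relative to PEA EC100 response / Benchmarks: DMSO and PEA EC100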
row,SMILES,activation
1,CCOC(=O)N(Cc1ccccc1)C1CC1,3.18% (inactive)
2,COc1ccc(OC)c(C(c2nnnn2C(C)(C)C)N2CCc3ccccc3C2)c1 (stereo not given),64.7% (active)
3,Cc1ccc(N)cc1CN1CCN(c2ncc(Cc3ccccc3)cn2)CC1,-0.94% (inactive)
4,O=C(CSc1nc(-c2ccco2)cc(C(F)(F)F)n1)NCc1cccs1,75.6% (active)
5,Cc1ccnc(NC(=O)C(C)N2C(=O)c3ccccc3C2=O)c1 (stereo not given),2.11% (inactive)
6,COc1ccccc1N1CCN(C(=O)c2cn(-c3ccccc3)nc2-c2cccnc2)CC1,19.1% (inactive)
7,CCCOCC(O)CC(CC)C(=O)NNC(=S)Nc1ccccc1 (stereo not given),6.99% (inactive)
8,CCS(=O)(=O)N1CCN(C(=O)c2cccs2)CC1,3.03% (inactive)
9,CCc1c(-c2ccc(F)cc2)ncn1Cc1cccc(-c2ccccc2)c1,0.6% (inactive)
10,C=CCNC(=O)/C=C/c1ccc(C(C)C)cc1,-2.85% (inactive)
11,[2H]C(CCOS(N)(=O)=O)c1ccccc1 (stereo not given),-0.46% (inactive)
12,CCc1ccc(/C=N/NC(=O)c2nnn(-c3nonc3N)c2CN2CCc3ccccc32)cc1,4.17% (inactive)
13,O=C(NNC(=S)Nc1ccc(Br)cc1Cl)c1ccco1,3.5% (inactive)
14,CC(=O)Oc1ccc(Cn2c(C)c(C(=O)NCc3ccc(C#N)cc3)sc2=O)cc1,140% (active)
15,Cc1ccccc1-c1nc(CS(=O)(=O)CC(=O)NC(C)c2ccccc2)c(C)o1 (stereo not given),-0.93% (inactive)
16,O=C1CCN(CCc2ccccc2)CCN1CCOc1ccccc1,19.8% (inactive)
17,COc1ccccc1OC(C)C(=O)Nc1ccc(S(=O)(=O)Nc2nccs2)cc1 (stereo not given),3.3% (inactive)
18,O=C(Nc1n[nH]c(C(F)(F)F)n1)c1cccs1,-0.13% (inactive)
19,C[C@@H]1ON(C)[C@H]2C[C@H]3c4cc(N5CCOCC5)ccc4CCN3C[C@@H]12,2% (inactive)
20,O=S(=O)(c1cccs1)N1CCc2ccccc2C1,13% (inactive)
21,Cc1ccc2oc(=O)ccc2c1,0.04% (inactive)
22,COCCn1c(SC(C)C(=O)NC2CC2)nnc1-c1cccc(C)c1 (stereo not given),3.19% (inactive)
23,NS(=O)(=O)c1ccc(CNC(=S)NC(=O)c2ccco2)cc1,1.56% (inactive)

row,SMILES,activation
1,O=C(NCCc1ccccc1)/C(=C\c1ccc([N+](=O)[O-])cc1)NC(=O)c1ccccc1,50.3% (active)
2,Cc1ccc(NC(=S)Nc2ncccc2C)c(C)c1,-3.17% (inactive)
3,NC(c1csc(NC(=O)Nc2ccccc2Oc2ccccc2)n1)c1ccccc1Cl (stereo not given),13.7% (inactive)
4,CC1CCN(C(=O)c2cccc(S(=O)(=O)N3CCCc4ccccc43)c2)CC1,2.06% (inactive)
5,O=C(N[C@H](Cc1ccccc1)C(=O)N1CCCN(Cc2cccs2)CC1)[C@H]1O[C@@H](n2ccc(=O)[nH]c2=O)[C@H](O)[C@@H]1O,0.87% (inactive)
6,Cc1ccc(O)c(NC(=S)NC(=O)COc2ccc(Br)cc2)c1,108% (active)
7,Nc1nonc1-n1nnc(C(=O)N/N=C/c2ccc(Cl)cc2)c1-c1ccc2c(c1)OCO2,133% (active)
8,Cc1nc(-c2ccc(Cl)cc2)sc1C1(C)CC(c2ccccc2F)=NO1 (stereo not given),-1.12% (inactive)
9,Nc1ncnc2c1ncn2C1OC(CO)CC1O (stereo not given),1.93% (inactive)
10,COCCCn1c(SCC(=O)NC2CCCC2)nnc1-c1ccccc1,0.55% (inactive)
11,Cc1ccc(S(=O)(=O)N2CCN(C(=O)CN3C(=O)NC(C)(c4ccc(Cl)cc4)C3=O)CC2)c(C)c1 (stereo not given),9.36% (inactive)
12,Cc1nc(-c2ccc(NC(=O)c3cccs3)cc2)cs1,44.8% (active)
13,O=C(Cn1cnc2c(cnn2-c2ccc(F)cc2)c1=O)NCCc1ccccc1,-0.7% (inactive)
14,O=C(NCCc1ccc(F)cc1)c1n[nH]c2ccccc12,1.79% (inactive)
15,C=CCN1C(=O)N(Cc2ccccc2)c2ccccc2S1(=O)=O,0.49% (inactive)
16,CCCCCc1c(-c2cccc(Br)c2)ncn1CCc1ccccc1OC,50.1% (active)
17,COC(=O)Cc1nnn2c1[C@H](C)[C@H](c1ccccc1Br)OCC2,2.69% (inactive)
18,CCCc1nnc(NC(=O)CCC(=O)N2CCN(S(=O)(=O)c3ccc(OC)cc3)CC2)s1,4.53% (inactive)
19,COc1cc(OC)c(N2CC(C(=O)Nc3cc(Cl)ccc3N3CCOCC3)CC2=O)cc1Cl (stereo not given),9.38% (inactive)
20,COc1cccc(NC(=O)N(C)C[C@@H]2OCc3cn(nn3)CCCC(=O)N([C@@H](C)CO)C[C@H]2C)c1,1.34% (inactive)
21,Cc1cc(N2CCN(C(=O)OC(C)(C)C)C[C@H]2C)ccc1N1CCN(Cc2ccccc2)[C@H](C)C1,0.58% (inactive)
22,Cc1ccc(CNC(=O)Cn2cnc(S(=O)(=O)N3CCCCC3)c2)o1,1.59% (inactive)
23,COc1ccc(C(N)c2csc(NC(=O)Nc3cccc(C(F)(F)F)c3)n2)cc1 (stereo not given),50.9% (active)

row,SMILES,activation
1,CCOc1ncccc1C(=O)OCC(=O)c1c[nH]c2ccccc12,14.1% (inactive)
2,C=C1CCC(N(O)c2cc(C)on2)C(=C)CCC2C1CC2(C)C (stereo not given),2.74% (inactive)
3,O=C(NCCCc1ccccc1)C(=O)NCC1OCCN1S(=O)(=O)c1ccccc1 (stereo not given),8.57% (inactive)
4,CCN(CC)P(=O)(Nc1ccc(SC(F)F)cc1)c1ccc(N(C)C)cc1NC(=O)c1ccco1 (stereo not given),1.83% (inactive)
5,CCOC(CNC(=O)C(=O)NCC(c1ccco1)N1CCN(c2ccc(OC)cc2)CC1)OCC (stereo not given),3.05% (inactive)
6,O=C(/C=C/[C@H]1O[C@@H](n2cnc3c(NC(=O)c4ccccc4)ncnc32)[C@H](O)[C@@H]1O)NCc1ccccc1,54.8% (active)
7,CCCNC(=O)C1(C)CCN(Cc2ccc(Cl)c(Cl)c2)C1 (stereo not given),1.99% (inactive)
8,COC(=O)C1=C(C)N(Cc2ccc(C(F)(F)F)cc2)C(=NCc2ccc(C(F)(F)F)cc2)NC1c1cccc(Cl)c1 (stereo not given),16.8% (inactive)
9,CC(C)S(=O)(=O)c1csc(NC(=O)Nc2ccc(Cl)cc2)c1Cl,17.9% (inactive)
10,CN1CCCN(C(=O)C2CCCCC2)CC1,1.26% (inactive)
11,CN(C)c1ccc(/C=C2\NC(=S)N(Cc3ccccc3)C2=O)cc1,81.4% (active)
12,Cc1ccc(NC(=O)c2cnc(SCC(=O)NCC3CCCO3)n(C)c2=O)cc1 (stereo not given),1.71% (inactive)
13,O=C(Nc1nnc([C@H]2C[C@H](O)[C@@H](CO)O2)s1)c1cccc(Cl)c1,2.33% (inactive)
14,C=CCOc1ccccc1/C=N/NC(=O)Cc1ccccc1,3.06% (inactive)
15,CN(C(=O)c1cccc(NC(=O)C2CCN(C(=O)OC(C)(C)C)CC2)c1)C1CCC1,12.7% (inactive)
16,COc1ccc(NC(=O)COC(=O)Cn2c(C)nc3ccccc32)cc1OC,8.05% (inactive)
17,O=C1CCN(C(=O)Nc2ccccc2)N1,3.7% (inactive)
18,CC1CCCN(c2ccc(C(=O)NCCc3ccccc3)cn2)C1 (stereo not given),41.2% (active)
19,Nc1c(C(=O)c2cccs2)sc2nsc(SCCN3CCCCC3)c12,95.1% (active)
20,CC(C)[C@H](NC(=O)N1CCn2c1nc1ccccc12)C(=O)NCCc1ccccc1,38.9% (active)
21,O=C(CCC(=O)n1ncc2ccccc21)NCc1ccccc1Cl,0.3% (inactive)
22,CC1(c2ccc(Cl)cc2)NC(=O)N(CC(=O)c2ccc3c(c2)OCO3)C1=O (stereo not given),48.4% (active)
23,CN1C(=O)c2cccc3c(N)ccc(c23)C1=O,119% (active)

row,SMILES,activation
1,O=P(O)(CP(=O)(c1ccccc1)c1ccccc1)c1ccccc1,12.7% (inactive)
2,O=C1CC(C(F)(F)C(F)(F)C(F)(F)C(F)(F)F)=Nc2ccccc2N1,-0.77% (inactive)
3,CCC(C)NC(=O)/C=C/c1ccc(S(=O)(=O)NCc2ccco2)cc1 (stereo not given),0.26% (inactive)
4,Oc1ccc2ccc3cccc[n+]3c2c1,152% (active)
5,COC(=O)c1cc2c(c3c4cc(F)ccc4n(S(=O)(=O)c4ccccc4)c13)C(=O)N(Cc1ccccc1OC)C2,0.14% (inactive)
6,COc1ccc(NC(=S)N2CCc3cc(OC)c(OC)cc3C2)cc1,2.44% (inactive)
7,CN1CCCCC(NC(=O)C(C)(C)C)C1=O (stereo not given),3.02% (inactive)
8,CCN(CC)C(=O)CCC(=O)Nc1ccc(C(=O)OC)cc1,4.26% (inactive)
9,Cc1occc1C(=O)N/N=C/c1ccc(-c2cccc([N+](=O)[O-])c2)o1,4.69% (inactive)
10,CC(=O)C1=C(C)N(Cc2ccc(Cl)cc2)C(=S)NC1c1ccc(F)cc1 (stereo not given),-0.39% (inactive)
11,CC1(C)OC(=O)C2=C(CC(CCc3ccccc3)OC2c2ccc(Cl)cc2)O1 (stereo not given),-0.49% (inactive)
12,OC(COc1ccccc1)CN1CCN(c2cccc(Cl)c2)CC1 (stereo not given),4.5% (inactive)
13,O=C(O)Cn1cnc2c(NCc3ccccc3)ncnc21,2.25% (inactive)
14,Cc1cc(NCCc2c[nH]c3ccccc23)ccc1Oc1cccnc1,-0.68% (inactive)
15,CCCOc1ccc(F)cc1-c1cc(C(=O)NCc2ccc(F)cc2)[nH]n1,3.61% (inactive)
16,O=C(O)C1C2C=CC(O2)C1C(=O)NCCc1cccc(Cl)c1 (stereo not given),76.8% (active)
17,COC(=O)C1=C(C)N(Cc2cccc(C(F)(F)F)c2)C(=NCc2ccccc2)NC1c1ccc(Cl)cc1 (stereo not given),19.1% (inactive)
18,O=C(NCCCN1CCCCC1)c1ccc2c(c1)NC(=O)C(N1CCOCC1)S2 (stereo not given),3.95% (inactive)
19,COCc1[nH]nc2c1C(c1ccccc1)N(c1ccccc1)C2=O (stereo not given),0.37% (inactive)
20,CC1(C)CC(=O)C(C=NCCC2=CCCCC2)=C(O)C1,20.1% (inactive)
21,O=C(NCCOc1ccccc1F)Nc1ccc(Br)cc1,12% (inactive)
